From ChEMBL document CHEMBL4145448, “Broad activity of diphenyleneiodonium analogues against Mycobacterium tuberculosis, malaria parasites and bacterial pathogens” (Eur J Med Chem, 2018)

What was measured:
[1] = Cytotoxicity against human HepG2 cells after 24 hrs in presence of 1% FBS by resazurin dye based assay; type: cell-based
Method in brief: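 HepG2 cells seeded at 4000/well in DMEM with 1% FBS and allowed to attach for 24 h at 37 °C, 5% CO2. Compounds added from 300 to 0.14 µM in 3-fold steps and incubated 24 h. 10 µM resazurin added for 2 h, fluorescence read at ex/em 560/590. Percent viability computed relative to untreated and negative controls, duplicate wells.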

Plasmodium falciparum [2] = experiment: microbe, parasite or virus in culture; details: CS2, 90 h
[3] = Selectivity index, ratio of CC50 for human HepG2 cells in presence of 1% FBS to MIC for Acinetobacter baumannii isolate 246-01-C; type: toxicity; details: read-out: Selectivity Index
[4] = Selectivity index, ratio of CC50 for human HepG2 cells in presence of 1% FBS to IC50 for CQ-sensitive GFP-fused Plasmodium falciparum D10; type: toxicity; details: read-out: Ratio IC50
[5] = Selectivity index, ratio of CC50 for human HepG2 cells in presence of 1% FBS to MIC for Klebsiella pneumoniae isolate 248-33-D; type: toxicity; details: read-out: Selectivity Index
[6] = Selectivity index, ratio of CC50 for human HepG2 cells in presence of 1% FBS to MIC for Escherichia coli N4149; type: toxicity; details: read-out: Selectivity Index
Klebsiella pneumoniae [7] = experiment: Antibacterial activity against Klebsiella pneumoniae isolate 224-11-C after 18 hrs by broth microdilution method; type: functional
Method in brief: (§1)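 Broth microdilution per CLSI in cation-adjusted Mueller-Hinton broth. 100 µL inoculum (~10^6 cfu/mL in CaMHB) mixed with 100 µL CaMHB containing compound, 0 to 128 µM. Incubated 18 h at 37 °C. MIC taken as the lowest concentration with no visible growth. Polymyxin B served as positive control. Isolates were stored at -80 °C in tryptone soy broth with 20% glycerol.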

[8] = Selectivity index, ratio of CC50 for human HepG2 cells in presence of 1% FBS to MIC for methicillin-resistant Staphylococcus aureus ATCC 43300; type: toxicity; details: read-out: Selectivity Index
Method in brief: (§2)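 Selectivity index is CC50 (1% FBS) divided by MIC. […] They then got compound at 300 to 0.14 µM (3-fold steps) for 24 h at 37 °C, 5% CO2. Resazurin (10 µM, 2 h) was read at ex/em 560/590 in duplicate wells. For MIC, CLSI broth microdilution was run in CaMHB with ~10^6 cfu/mL inoculum and 0–128 µM compound.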

Escherichia coli [9] = experiment: Antibacterial activity against Escherichia coli N2381 after 18 hrs by broth microdilution method; type: functional; details: N2381, 18 h; method in brief: as §1
Klebsiella pneumoniae [10] = experiment: Antibacterial activity against Klebsiella pneumoniae ATCC 13883 after 18 hrs by broth microdilution method; type: functional; details: ATCC 13883, 18 h; method in brief: as §1
Escherichia coli [11] = experiment: Antibacterial activity against Escherichia coli N11281 after 18 hrs by broth microdilution method; type: functional; details: N11281, 18 h; method in brief: as §1
[12] = Selectivity index, ratio of CC50 for human HepG2 cells in presence of 1% FBS to MIC for Pseudomonas aeruginosa isolate M146201; type: toxicity; details: read-out: Selectivity Index; method in brief: as §2
[13] = Selectivity index, ratio of CC50 for human HepG2 cells in presence of 1% FBS to MIC for Pseudomonas aeruginosa isolate 19147nm; type: toxicity; details: read-out: Selectivity Index; method in brief: as §2
Pseudomonas aeruginosa [14] = experiment: Antibacterial activity against Pseudomonas aeruginosa isolate 912 after 18 hrs by broth microdilution method; type: functional; details: isolate 912, 18 h; method in brief: as §1
Plasmodium falciparum [15] = experiment: Growth inhibition of CQ-sensitive GFP-fused Plasmodium falciparum D10 after 90 hrs by ethidium bromide staining based flow cytometry; type: functional, organism-based; details: D10, 90 h
Method in brief: (§3)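 Parasites cultured in human O+ erythrocytes in RPMI-HEPES pH 7.4 with hypoxanthine, NaHCO3, gentamicin and 0.5% Albumax II under 1% O2/4% CO2 at 37 °C. Synchronised to rings with heparin plus sorbitol. Set up at 1% parasitaemia and 1% haematocrit with 10x compound added. Cultured 90 h to next-cycle trophozoites. Stained with 10 µg/mL ethidium bromide for 1 h, washed, parasitaemia counted by flow cytometry with GFP gating.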

Pseudomonas aeruginosa [16] = experiment: Antibacterial activity against Pseudomonas aeruginosa isolate 19147nm after 18 hrs by broth microdilution method; type: functional; method in brief: as §1
[17] = Selectivity index, ratio of CC50 for human HepG2 cells in presence of 1% FBS to MIC for Pseudomonas aeruginosa isolate 18878B klon 1; type: toxicity; details: read-out: Selectivity Index; method in brief: as §2
Plasmodium knowlesi [18] = experiment: microbe, parasite or virus in culture; details: YH1, 90 h
[19] = Selectivity index, ratio of CC50 for human HepG2 cells in presence of 1% FBS to MIC for Pseudomonas aeruginosa isolate 912; type: toxicity; details: read-out: Selectivity Index; method in brief: as §2
Pseudomonas aeruginosa [20] = experiment: Antibacterial activity against Pseudomonas aeruginosa ATCC 27853 after 18 hrs by broth microdilution method; type: functional; details: ATCC 27853, 18 h; method in brief: as §1
[21] = Selectivity index, ratio of CC50 for human HepG2 cells in presence of 1% FBS to MIC for Mycobacterium tuberculosis H37Rv ATCC 25618; type: toxicity; details: read-out: Selectivity Index
Plasmodium falciparum [22] = experiment: Growth inhibition of […] GFP-fused Plasmodium falciparum D10 after 90 hrs by ethidium bromide staining based flow cytometry; type: functional, organism-based; details: D10, 90 h; method in brief: as §3
[23] = Selectivity index, ratio of CC50 for human HepG2 cells in presence of 1% FBS to IC50 for Plasmodium knowlesi YH1; type: toxicity; details: read-out: Ratio IC50
Plasmodium knowlesi [24] = experiment: Growth inhibition of Plasmodium knowlesi YH1 after 50 hrs by ethidium bromide staining based flow cytometry; type: functional, organism-based; details: YH1, 50 h
Method in brief: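 P. knowlesi YH1 cultured in human O+ erythrocytes in RPMI-HEPES with 0.5% Albumax II under 1% O2/4% CO2. Ring-synchronised parasites set up at 1% parasitaemia and 1% haematocrit with compound. Cultured 50 h to late trophozoites of the next cycle. Stained 1 h with 10 µg/mL ethidium bromide and parasitaemia counted by flow cytometry.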

[25] = Selectivity index, ratio of CC50 for human HepG2 cells in presence of 1% FBS to IC50 for drug-resistant GFP-fused Plasmodium falciparum D10; type: toxicity; details: read-out: Ratio IC50
[26] = Stability in cation-adjusted Mueller-Hinton broth at 37 degC after 1 day by LC-MS analysis; type: physicochemical; details: 24 h
Method in brief: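 Compound was incubated under bacterial assay conditions: CaMHB, 37 °C, polypropylene microtitre wells. The species present were analysed by LCMS the next day.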

| Structure (SMILES) | CC50 at 24 h [1] [nM] | selectivity ratio [3] | selectivity ratio [4] | selectivity ratio [5] | selectivity ratio [6] | MIC (Klebsiella pneumoniae [7]) [µM] | selectivity ratio [8] | MIC (Escherichia coli [9]) [µM] | MIC (Klebsiella pneumoniae [10]) [µM] | MIC (Escherichia coli [11]) [µM] | selectivity ratio [12] | selectivity ratio [13] | MIC (Pseudomonas aeruginosa [14]) [µM] | IC50 (Plasmodium falciparum [15]) [nM] | MIC (Pseudomonas aeruginosa [16]) [µM] | selectivity ratio [17] | selectivity ratio [19] | MIC (Pseudomonas aeruginosa [20]) [µM] | selectivity ratio [21] | IC50 (Plasmodium falciparum [22]) [nM] | further results |
| --- | --- | --- | --- | --- | --- | --- | --- | --- | --- | --- | --- | --- | --- | --- | --- | --- | --- | --- | --- | --- | --- |
| c1ccc2c(c1)[I+]c1ccccc1-2 | 29200 | 6.3 | 221 | 0.78 | 0.78 | 75 | 6.3 | 37 | 37 | 37 | 3.1 | 13 | 4.7 | 130 | 2.3 | 6.3 | 6.3 | 75 | 96 |  | IC50 (Plasmodium falciparum [2]): 40 nM; IC50 (Plasmodium knowlesi [18]): 740 nM |
| N#Cc1ccc2c(c1)-c1ccccc1[I+]2 | 22300 | 0.13 | 531 | 0.32 | > 0.32 | > 71 | 20 | 71 | 35 | 71 | 2.5 | 5.1 | 8.8 | 40 | 4.4 | 2.5 | 2.5 | 71 | 78 | 90 | selectivity ratio [23]: 232; IC50 (Plasmodium knowlesi [24]): 110 nM; selectivity ratio [25]: 256 |
| Fc1cccc2c1-c1ccccc1[I+]2 | 4600 | < 16 | 96 | 0.51 | 4.2 | 9 | 2.1 | 1.1 | 4.5 | 4.5 | 4.1 | < 16 | 4.5 | 50 | < 0.28 | < 16 | 1 | 2.2 | 16 | 80 | selectivity ratio [23]: 59; IC50 (Plasmodium knowlesi [24]): 80 nM; selectivity ratio [25]: 61 |
| Clc1cccc2c1-c1ccccc1[I+]2 | 660 | < 2.4 | 13 | 0.08 | 1.2 | 8.6 | 0.61 | 0.54 | 4.3 | 2.2 | 1.2 | < 2.4 | < 0.27 | 50 | < 0.27 | < 2.4 | < 2.4 | < 0.27 | 2.4 | 70 | selectivity ratio [23]: 8.5; IC50 (Plasmodium knowlesi [24]): 80 nM; selectivity ratio [25]: 8.9 |
| Cc1ccc2c(c1)[I+]c1ccccc1-2.O=S(=O)([O-])C(F)(F)F | 3600 | 0.21 | 15.8 | 0.05 | 0.05 | 72 | 0.81 | 72 | 72 | 36 | 0.11 | 0.81 | 4.5 | 230 | 4.5 | 0.81 | 0.81 | 72 | 6.4 |  | Stability [26]: Stable |
| Clc1ccc2c(c1)-c1ccccc1[I+]2 | 16100 | 3.7 | 194 | 0.93 | 0.93 | 35 | 7.5 | 17 | 8.7 | 17 | 3.7 | 3.7 | 4.3 | 80 | 4.3 | 7.5 | 3.7 | 8.7 | 30 |  |  |
| c1ccc2c(c1)[I+]c1c-2ccc2ccccc12 | 720 | 0.17 | 5.8 | 0.02 | 0.02 | 34 | 0.34 | 8.4 | 8.4 | 17 | 0.09 | 0.34 | 2.1 | 120 | 2.1 | 0.34 | 0.34 | 8.4 | 2.4 |  |  |
